High-throughput results from PubChem.
This is a sample that favours compounds with a hit; in the whole collection about 3% have one here.
CR mimetic SO: reduction of superoxide in aged yeast, primary screen, HTS; S. cerevisiae aged cells, superoxide DHE fluorescence; hits give low values; actives 0.18% (n = 330,000); superoxide response (% of plate mean), % at 10 µM; AID 2690, 2010;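 active = superoxide response under a set limit, about three screen SD below normal, cut at about 65% in these data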;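 also: yeast aged for seven days with compound at 30 °C before DHE staining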
AI-2 QS mod: Vibrio harveyi AI-2 quorum sensing modulators, primary screen, JMH597 strain, luminescence/OD600 ratio | actives 0.4% (n = 300,000) | Vibrio harveyi JMH597 AI-2 luminescence/OD600 ratio, 9 h; hits give low values; strain lacks LuxN and CqsS sensors; 0 = neutral-control median | activity change, % at 7.5 µM | AID 2094, 2009; in the data active = activity change below about -75%, passing the limit was not always enough; inconclusive = no clear call, values can overlap the other calls;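 also: luminescence divided by OD600 gain over 9 h not by final OD600 alone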
NRP1-CendR mod: modulators of CendR peptide binding to NRP-1, primary screen, biochemical, fluorescence polarization, uHTS; Neuropilin-1 (Homo sapiens), O14786; FAM-RPARPAR peptide binding to NRP-1; inhibition, % at 25 µM; actives 0.85% (n = 360,000); AID 602438, 2012;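 active = inhibition or corrected inhibition above about 18%, plus a signal ratio from 0.5 to 1.5, limit read from the data, passing the limit was not always enough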
Target sequence (O14786 whole entry, looked up): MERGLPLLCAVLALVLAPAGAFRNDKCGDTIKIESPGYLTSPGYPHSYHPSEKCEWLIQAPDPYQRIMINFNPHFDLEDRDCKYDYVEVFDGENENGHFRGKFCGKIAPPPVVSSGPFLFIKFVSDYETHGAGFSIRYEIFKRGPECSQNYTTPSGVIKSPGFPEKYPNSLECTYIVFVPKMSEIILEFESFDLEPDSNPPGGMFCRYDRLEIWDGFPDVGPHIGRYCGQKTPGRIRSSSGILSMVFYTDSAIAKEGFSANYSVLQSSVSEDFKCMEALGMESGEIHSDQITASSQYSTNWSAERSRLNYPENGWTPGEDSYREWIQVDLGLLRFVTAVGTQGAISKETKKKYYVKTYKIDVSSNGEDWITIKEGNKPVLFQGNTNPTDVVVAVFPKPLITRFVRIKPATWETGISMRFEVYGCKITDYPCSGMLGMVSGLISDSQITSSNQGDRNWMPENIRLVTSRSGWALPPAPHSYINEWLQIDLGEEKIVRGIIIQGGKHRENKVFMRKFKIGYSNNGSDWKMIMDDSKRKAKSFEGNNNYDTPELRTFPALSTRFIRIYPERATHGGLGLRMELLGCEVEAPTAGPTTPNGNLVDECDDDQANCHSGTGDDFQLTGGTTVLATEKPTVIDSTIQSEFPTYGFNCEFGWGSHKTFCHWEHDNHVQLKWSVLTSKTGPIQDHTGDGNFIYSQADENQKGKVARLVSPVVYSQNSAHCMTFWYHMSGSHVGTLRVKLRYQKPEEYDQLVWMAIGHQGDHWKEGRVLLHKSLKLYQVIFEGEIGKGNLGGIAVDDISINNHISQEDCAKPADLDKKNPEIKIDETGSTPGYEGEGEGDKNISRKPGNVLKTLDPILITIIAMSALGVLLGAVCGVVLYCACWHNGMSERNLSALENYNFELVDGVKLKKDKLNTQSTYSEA
HIF activator: HIF pathway transcriptional activators, primary screen, cell-based, U2OS HRE-luciferase, luminescence | AID 1910, 2009 | activation, % at 7.5 µM (by protocol) | U2OS HRE-luciferase reporter; normalized: DMSO 0%, desferrioxamine 100% | actives 0.32% (n = 300,000);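 active = mean activation of at least 10% of the iron chelator positive control signal, with at least half of replicates also reaching 10%; inconclusive = mean and replicate majority disagree about reaching 10%; inactive = mean and most replicates under 10%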
V-ATPase pH: regulators of yeast V-ATPase proton pumping, primary screen, pHLuorin cytosolic pH fluorescence | S. cerevisiae | response, % at 10 µM | actives 0.37% (n = 350,000); in the data active = response mostly above about 7.3%, no sharp cut-off; inactive = mostly below about 5.4%; also: actives read high
T cruzi inh: inhibitors of intracellular T. cruzi growth, primary screen, luminescence, NIH3T3 host cells | T. cruzi beta-gal in NIH3T3, 90 h | inhibition, % (no concentration beside the values) | actives 1.4% (n = 300,000) | AID 1885, 2009;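 active = mean inhibition across valid replicates above about 55%, limit read from the data; inconclusive = mean below that limit but half or more replicates reach it; inactive = mean below it, under half of replicates reach it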;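 also: signal also drops with host cell toxicity which is not excluded here; higher percent means less beta-gal luminescence so fewer parasites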
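Material: NIH/3T3 host cells with β-galactosidase reporter T. cruzi; Input: 5,000 host fibroblasts per well; Medium: DMEM, 2% fetal bovine serum; Compound: 50 nL DMSO compound solution per well; Schedule: 3 h host attachment, then at least 90 h co-culture; Detection: luminescent β-galactosidase signal after 60 min lysis.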
Of the large screens only hits and unclear results are named; the others gave an inactive call.

COC(=O)c1ccc(N/C(C)=C/C(=O)c2ccc(C)o2)cc1	none
Nc1nc(-c2ccccc2)nc(-c2ccccc2O)n1	none
O=C1COc2ccc(C(=O)COC(=O)COc3ccccc3[N+](=O)[O-])cc2N1	NRP1-CendR mod 25
CCOCCCNCc1ccc(OCCC(C)C)c(OC)c1	T cruzi inh 63
O=c1c(Cl)c(Cl)cnn1Cc1nnc(-c2ccccc2Br)o1	T cruzi inh 57.3 (no result: CR mimetic SO)
C=CCc1cccc(/C=N/NC(=O)c2ccccc2OC)c1O	T cruzi inh 62
Clc1ccc(C[n+]2cc(-c3ccccc3)n3c2CCC3)cc1Cl	T cruzi inh 59.4
C[C@H]1CN=C(Nc2ccccc2)N1CCc1ccccc1	none (no result: AI-2 QS mod, HIF activator, T cruzi inh)
COC(=O)c1ccc(Cn2nnc3c(=O)[nH]c(C4CCCN(S(=O)(=O)c5cccc(Cl)c5)C4)nc32)cc1 (stereo unspecified)	NRP1-CendR mod 27.3 (no result: HIF activator)
CC1(NC(=O)CCc2ccccc2)CCN(CCCc2ccccc2)C1=O (stereo unspecified)	none (no result: AI-2 QS mod, HIF activator, T cruzi inh)
CCC(C)c1ccccc1NC(=O)c1cc2cccc([N+](=O)[O-])c2[nH]1 (stereo unspecified)	T cruzi inh 65.2 (no result: AI-2 QS mod)
N#CCS(=O)(=O)c1ccccc1	NRP1-CendR mod 24
COC(=O)C1=C(C(=O)OC)[C@@H]2N(C)c3ccc(OC)cc3[C@@]23C[C@@H](C(=O)OC)N(C(=O)CC(C)C)C3=N1	NRP1-CendR mod 26
CC1=CC(C)C2(CO)COC(c3ccc(O)cc3)C1C2C (stereo unspecified)	none
CCCN1CCC(=NNc2ccc(S(=O)(=O)N3CCOCC3)cc2[N+](=O)[O-])CC1	none
CN(CCN1CCOCC1)C(=O)c1cc(COc2ccc(F)cc2Cl)on1	none (no result: CR mimetic SO, AI-2 QS mod, HIF activator, T cruzi inh)
COc1ccc(N=C2S/C(=C\c3ccc(Cl)c([N+](=O)[O-])c3)C(=O)N2CCN(C)C)cc1	T cruzi inh 65
CC(=O)N1CCN(S(=O)(=O)c2cccc(C(=O)NC3CCCC3)c2)CC1	none (no result: AI-2 QS mod, HIF activator, T cruzi inh)
Cc1ccc2c(C)c(C(=O)Nc3ccc(S(N)(=O)=O)cc3)oc2c1C	NRP1-CendR mod 40
CCCCSc1nc(C)cc(SCC(=O)N/N=C/c2cccc(OC)c2O)n1	HIF activator 21
Cc1ccc(SCc2ccc(C(=O)Nc3cccc([N+](=O)[O-])c3C)cc2)cc1	T cruzi inh 60
CCC(=O)Nc1ccc2nc(C)n(CC(=O)Nc3ccccc3)c(=O)c2c1	none
Cc1onc(-c2c(Cl)cccc2Cl)c1C(=O)NCCCN1CCOCC1	none
CCN(CC(O)CON=C1c2ccccc2-c2ccccc21)S(=O)(=O)c1ccc(Cl)cc1 (stereo unspecified)	T cruzi inh 62 (no result: HIF activator)
CCC(=O)NC(c1ccc(C)cc1)c1ccc2cccnc2c1O (stereo unspecified)	HIF activator 97, T cruzi inh 57
Cc1cc(Br)ccc1NC(=O)CNC(=O)CN1C(=O)NC2(CCCCCC2)C1=O	none
CCOC(=O)N1CCC(NC(=O)C2CCCN(Cc3nc(-c4ccc(CC)cc4)oc3C)C2)CC1 (stereo unspecified)	none
Clc1cccc(Nc2nc(-c3ccncc3)cs2)c1	T cruzi inh 65.8
Cn1c(=O)n(CC(=O)O)c(=O)c2c1nc1n2CCCN1Cc1ccccc1	none
Cc1ccc(S(=O)(=O)Nc2nncs2)cc1	none
COc1cc(C(=O)Oc2ccccc2/C=N/NC(=O)c2ccc(C)cc2)cc(OC)c1OC	HIF activator 9.6
CCOc1ccc(S(=O)(=O)c2c[nH]c3ccccc3c2=O)cc1	AI-2 QS mod -85
CC(=O)CCc1ccc(OC(=O)c2cccnc2)cc1	none
C=CCn1c(SCC(=O)NCc2ccco2)nc2sc(C)c(C)c2c1=O	none
COc1ccc(N2CCN(C(=O)c3cn(C4CCCC4)c(=O)c4c3c3ccccc3n4C)CC2)cc1	NRP1-CendR mod 39.3
CC(C)(C)NC(=O)c1cnn2c1NC(c1ccc(F)cc1)CC2C(F)(F)F (stereo unspecified)	none
Cc1ccc(SCC(=O)OC(C)C(=O)Nc2ccc(S(N)(=O)=O)cc2)cc1C (stereo unspecified)	NRP1-CendR mod 44.5
CC(=O)CSc1nnc(-c2cnccn2)n1-c1ccccc1	none (no result: CR mimetic SO)
CCCNc1ccc(S(=O)(=O)N(C(C)C)C(C)C)cn1	none
COc1cccc(CC(=O)OCC(=O)NC2(C#N)CCCC2)c1	none (no result: AI-2 QS mod, HIF activator, T cruzi inh)
Clc1ccc(-c2c[n+](Cc3cccc(Cl)c3)c3n2CCC3)cc1	T cruzi inh 59.6
O=C(NNC(=O)c1ccccc1Br)c1ccc(Cl)cc1	HIF activator 12
O=c1c2cc(Cl)ccc2nc(-c2ccc([N+](=O)[O-])cc2)n1O	AI-2 QS mod -83
COc1ccc(-c2nc(CN3CCN(Cc4cccc(F)c4)CC3)c(C)o2)cc1	none
COC(=O)c1sccc1NC(=O)c1ccc(C#N)cc1	none
COc1ccc2cc1Oc1ccc(cc1)C[C@H]1c3c(cc(OC)c4c3Oc3c(ccc5c3[C@H](C2)N(C)CC5)O4)CCN1C	none (no result: AI-2 QS mod, HIF activator, T cruzi inh)
CCCCn1c(=N)n(CC(O)c2ccccc2)c2ccccc21 (stereo unspecified)	none
CCCCC(=O)/C=C/n1c(=S)oc2ccccc21	AI-2 QS mod -90.3
COc1ccc(C)cc1N(C(=O)c1ccccc1)c1nc2ccccc2s1	none
CCCC(=O)N1CCN(c2ccc(NC(=O)c3ccc([N+](=O)[O-])o3)cc2Cl)CC1	T cruzi inh 56.6 (no result: CR mimetic SO)
S=C(Nc1cccc2ccccc12)NN1CCOCC1	NRP1-CendR mod 25
CCc1nnc(NS(=O)(=O)c2ccc(NC(=O)c3ccc(S(=O)(=O)N(CC)CC)cc3)cc2)s1	none
O=C(NCc1cccnc1)c1ccc([N+](=O)[O-])o1	AI-2 QS mod -109.5, T cruzi inh 73.6
COc1ccccc1CNC(=O)c1cccc(NC(=O)c2ccccc2)c1	HIF activator 26
O=C(CCc1nnc2ccc(NCc3ccc(Cl)cc3)nn12)NC1CCCCC1	none
CN(C)CC(C(=O)c1ccccc1)c1ccccc1 (stereo unspecified)	T cruzi inh 58
CN(C)c1ccc(N/C=C/C(=O)c2ccc(F)cc2)cc1	T cruzi inh 60
Cc1cccc(/C=N/NC(=O)c2ccc3c(c2)OCCO3)c1O	HIF activator 28
O=C(Nc1ccc(F)cc1)NC1(C(=O)NCc2cccs2)CCCCC1	none
O=C(COc1ccc([N+](=O)[O-])cc1)Nc1nc(-c2ccccn2)cs1	T cruzi inh 61
Cc1ccc2cc(C(c3nnnn3C3CCCC3)N(Cc3cccnc3)Cc3ccco3)c(=O)[nH]c2c1 (stereo unspecified)	none
